Data from ChEMBL document CHEMBL4359895, “Discovery and biological evaluation of darolutamide derivatives as inhibitors and down-regulators of wild-type AR and the mutants” (Eur J Med Chem, 2019).
Calls of active or inactive are those of the source. The rule behind the calls is not given here.

How the values were obtained:
LNCaP [1] = experiment: Induction of androgen receptor splice variant 7 mutant degradation in human LNCAP cells at 30 uM incubated upto 26 hrs in presence of bortezomib/MG132 by Western blot analysis; format: functional, cell-based
[2] = Half life in Sprague-Dawley rat 30 mg/kg, po measured up to 24 hrs by LC-MS/MS analysis; format: ADME, organism-based; settings: in vivo
Summary of the method: (§1)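 Rats dosed orally at 30 mg/kg, compound formulated in 10% DMA / 90% PEG200. Plasma levels followed over time to build concentration-time curves, from which T1/2, Tmax, Cmax and AUC were derived.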

[3] = Plasma concentration in Sprague-Dawley rat 30 mg/kg, po measured up to 24 hrs by LC-MS/MS analysis; format: ADME, organism-based; summary of the method: as §1
[4] = AUC (0 to t) in Sprague-Dawley rat 30 mg/kg, po measured up to 24 hrs by LC-MS/MS analysis; format: ADME, organism-based; set-up: dose 30 mg/kg, time < 24 hr, route oral; settings: in vivo; summary of the method: as §1
VCaP [5] = experiment: Antitumor activity against castration-resistant human VCaP cells xenografted in BALB/c mouse assessed as tumor growth inhibition at 30 mg/kg, po administered for 40 days; format: functional; settings: 960 h, read-out: TGI
Summary of the method: (§2)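 Castration-resistant VCaP xenografts grown in male BALB/c nude mice. Animals dosed once daily for 40 days alongside a vehicle group. Tumor volume tracked over time, with tumor weights taken at end. Reported as tumor growth inhibition, mean ± SEM, N = 8-9 per group.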

VCaP [6] = experiment: Antitumor activity against castration-resistant human VCaP cells xenografted in BALB/c mouse assessed as tumor growth inhibition at 60 mg/kg, po administered for 40 days; format: functional; settings: 960 h, read-out: TGI; summary of the method: as §2
CWR22R [7] = experiment: Inhibition of AR protein expression in human 22Rv1 cells at 10 to 40 uM incubated for 24 hrs by Western blot analysis; format: functional, cell-based
Summary of the method: (§3)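 LNCaP, VCaP and 22Rv1 cells grown in medium with 10% (v/v) FBS. Treated with compounds or DMSO for 24 h. AR-full and AR splice-variant protein then assessed by western blot.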

LNCaP [8] = experiment: Inhibition of AR protein expression in human LNCAP cells at 5 to 30 uM incubated for 24 hrs by Western blot analysis; format: functional, cell-based; summary of the method: as §3
LNCaP [9] = experiment: Inhibition of AR splice variant 7 mutant expression in human LNCAP cells at 5 to 30 uM incubated for 24 hrs by Western blot analysis analysis; format: functional, cell-based; summary of the method: as §3
LNCaP [10] = experiment: Inhibition of AR mRNA level in human LNCAP cells at 5 to 30 uM incubated for 24 hrs by qRT-PCR analysis; format: functional, cell-based
Summary of the method: (§4)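 LNCaP, VCaP and 22Rv1 cells treated with DMSO or compounds for 24 h. AR-full and AR-V7 mRNA measured by qRT-PCR and normalised to GAPDH. Mean ± SD, n = 3, compared with DMSO by two-tailed t test.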

VCaP [11] = experiment: Inhibition of AR mRNA level in human VCaP cells at 10 to 40 uM incubated for 24 hrs by qRT-PCR analysis; format: functional, cell-based; summary of the method: as §4
LNCaP [12] = experiment: Inhibition of AR splice variant 7 mutant gene expression in human LNCAP cells at 5 to 30 uM incubated for 24 hrs by qRT-PCR analysis; format: functional, cell-based; summary of the method: as §4
CWR22R [13] = experiment: Inhibition of AR splice variant 7 mutant gene expression in human 22Rv1 cells at 10 to 40 uM incubated for 24 hrs by qRT-PCR analysis; format: functional, cell-based; summary of the method: as §4
LNCaP [14] = experiment: Inhibition of AR protein expression in human LNCAP cells at 5 to 20 uM incubated for 24 hrs by Western blot analysis; format: functional, cell-based; summary of the method: as §3
CWR22R [15] = experiment: Inhibition of AR protein expression in human 22Rv1 cells at 10 to 30 uM incubated for 24 hrs by Western blot analysis; format: functional, cell-based; summary of the method: as §3
LNCaP [16] = experiment: Inhibition of AR splice variant 7 mutant expression in human LNCAP cells at 5 to 20 uM incubated for 24 hrs by Western blot analysis analysis; format: functional, cell-based; summary of the method: as §3
CWR22R [17] = experiment: Inhibition of AR splice variant 7 mutant expression in human 22Rv1 cells at 10 to 30 uM incubated for 24 hrs by Western blot analysis analysis; format: functional, cell-based; summary of the method: as §3
VCaP [18] = experiment: Inhibition of AR mRNA level in human VCaP cells at 10 to 30 uM incubated for 24 hrs by qRT-PCR analysis; format: functional, cell-based; summary of the method: as §4
CWR22R [19] = experiment: Inhibition of AR mRNA level in human 22Rv1 cells at 10 to 30 uM incubated for 24 hrs by qRT-PCR analysis; format: functional, cell-based; summary of the method: as §4
VCaP [20] = experiment: Inhibition of AR splice variant 7 mutant gene expression in human VCaP cells at 10 to 30 uM incubated for 24 hrs by qRT-PCR analysis; format: functional, cell-based; summary of the method: as §4
CWR22R [21] = experiment: Inhibition of AR splice variant 7 mutant gene expression in human 22Rv1 cells at 10 to 30 uM incubated for 24 hrs by qRT-PCR analysis; format: functional, cell-based; summary of the method: as §4

With `C[C@@H](Cn1ccc(-c2ccc(C#N)c(Cl)c2)n1)Nc1ncnc2nc[nH]c12` the Activity (LNCaP [1]) was “inactive”, the half-life [2] was 107 min and the Cmax [3] was 2650 ng/mL. It also gave an AUC(0-t) at 24 h [4] of 7280 ng·h/mL, an inhibition in vivo at 30 mg/kg (VCaP [5]) of 64.7% and an inhibition in vivo at 60 mg/kg (VCaP [6]) of 77.8%. For the same compound, the inhibition (CWR22R [7]) was “Active”, the inhibition (LNCaP [8]) was “Active” and the inhibition (LNCaP [9]) was “Active”. The inhibition (LNCaP [10]) was “Active”, the inhibition (VCaP [11]) was “Active” and the inhibition (LNCaP [12]) was “Active”. For the same compound, the inhibition (CWR22R [13]) was “Active”.
For `C[C@@H](Cn1ccc(-c2ccc(C#N)c(Cl)c2)n1)Nc1cccc2ncccc12`, the inhibition (LNCaP [14]) was “Active”, the inhibition (CWR22R [15]) was “Active” and the inhibition (LNCaP [16]) was “Active”. For the same compound, the inhibition (CWR22R [17]) was “Active”, the inhibition (VCaP [18]) was “Active” and the inhibition (CWR22R [19]) was “Active”. For the same compound, the inhibition (VCaP [20]) was “Active” and the inhibition (CWR22R [21]) was “Active”.
